Measured values collected from several papers.
Compare with care: the assays were run in different laboratories.
Target: Casein kinase I isoform alpha (CSNK1A1, Homo sapiens, UniProt P48729)

SMILES	effect on	method	concentration	remaining binding [%]
F[C@@H]1CCN(c2nccc(-c3cnn4ncccc34)n2)C1	binding		1 µM	90
CNCc1ccccc1-c1csc([C@H](C)Nc2nc(C)nc3cc(OC)c(OC)cc23)c1	cell-free assay	competition with immobilised ligand	1 µM	74
CCN1CCN(Cc2ccc(C(=O)Nc3ccc(C)c(Oc4ccc5c(c4)CC(=O)N5)c3)cc2C(F)(F)F)CC1	binding	competition with immobilised ligand	1 µM	100
Cc1cnn2ncc(-c3ccnc(N(C)C)n3)c2c1	binding		1 µM	43
C=CC(=O)N1CCC(C(=O)NCC(=O)N2CCN(c3nc(-c4cnc(N)nc4C(F)F)nc(N4CCOCC4)n3)CC2)CC1	binding	competition with immobilised ligand	1 µM	89
Cc1cnc(Nc2ccc(C(=O)N3CCC(N4CCCC4)CC3)cc2)nc1-c1cc2ccccc2s1	binding	competition with immobilised ligand	1 µM	60
COc1cnc(Nc2cccc(S(N)(=O)=O)c2)nc1N1CCN(c2ccccc2)C(=O)C1	binding	competition with immobilised ligand	1 µM	93
O=C(NC[C@@H]1[C@H]2CN(C(=O)OCc3cc(C(F)(F)F)cc(C(F)(F)F)c3)C[C@@H]12)c1ccc2[nH]nnc2c1	cell-free assay	competition with immobilised ligand	1 µM	100
CN(C)c1ncc(F)c(-c2cnn3ncccc23)n1	binding		1 µM	98
CS(=O)(=O)NCC[C@H](NC(=O)c1cncc2c1cnn2-c1ccc(F)cc1)c1ccnc(S(C)(=O)=O)c1	cell-free assay	competition with immobilised ligand	1 µM	100
N[C@@H]1CCN(c2nccc(-c3cnn4ncccc34)n2)C1	binding		1 µM	12
O=C(NCCCN1CCOCC1)c1ccc(Nc2nccc(-c3cc4ccccc4s3)n2)cc1	binding	competition with immobilised ligand	1 µM	74
CNC(=O)Nc1ccc2c(c1)CC[C@@]21OC(=O)N(CC(=O)N(Cc2ccc(F)cc2)[C@@H](C)C(F)(F)F)C1=O	cell-free assay	competition with immobilised ligand	1 µM	93
CN(C)c1nccc(-c2cnn3ncccc23)n1	binding		1 µM	60
O=C(NCC1CCOCC1)c1n[nH]cc1NC(=O)c1c(F)cccc1F	binding	competition with immobilised ligand	1 µM	77
COc1ccc2c(c1)O[C@H](c1ccc(OC)c(OC)c1)C[C@@H]2NC(=O)C1(c2ccc3c(c2)OC(F)(F)O3)CC1	cell-free assay	competition with immobilised ligand	1 µM	82
Nc1ncc2c(n1)-c1c([nH]c3ccc(C#CC4CC4)cc13)CCCC2	binding	competition with immobilised ligand	1 µM	93
CS(=O)(=O)N1CCCC(NC(=O)[C@H](CCC2CCCCC2)NC(=O)c2ccc(CNc3ncnc4c3nnn4-c3ccccc3)cc2)C1 (stereo partly shown)	cell-free assay	competition with immobilised ligand	0.1 µM	99
COc1ccnn2ncc(-c3ccnc(N(C)C)n3)c12	binding		1 µM	55
CCC(=N\O)/C(C)=C/c1ccc(F)cc1	cell-free assay	competition with immobilised ligand	1 µM	74
C[C@H]1CCN(c2nccc(-c3cnn4ncccc34)n2)C1	binding		1 µM	47
O=C(c1ccc(Nc2ncc(Cl)c(-c3cc4ccccc4s3)n2)cc1)N1CCC(N2CCCC2)CC1	binding	competition with immobilised ligand	1 µM	67
